Source: PubChem BioAssay (The Scripps Research Institute Molecular Screening Center)
A selection: hits, their analogues and other compounds. The true share with any hit is near 1.4%.
NS3 helicase inh – HCV NS3 helicase inhibition; NS3 helicase DNA unwinding, Cy5 molecular beacon fluorescence; hit rate 0.56% among 290,000; inhibition, % at 10.9 µM;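 active = inhibition above the mean of all tested compounds plus 3 SD, set per campaign, cut at about 35% in these data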;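 also: 0% = DMSO wells and 100% = thioflavine S control wells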
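Measured by: Cy5 fluorescence, 0 and 60 min reads / Assay system: NS3 helicase fragment of HCV / Control set: low DMSO, high thioflavine S at 110 µM / Times: 1 h reaction at 25 °C, ATP-initiated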
EBNA-1 inh – blocks EBNA-1 binding to DNA; EBNA-1 DNA binding, fluorescence polarization; inhibition, % at 14.8 µM; hit rate 0.34% among 300,000; AID 1950; in the data active = inhibition above about 28%
CTSL1 counter – cathepsin L1 inhibition, PFM18AAP counter-screen. recombinant F. hepatica cathepsin L1, Z-Leu-Arg-MCA fluorescence. inhibition, % at 5.96 µM. hit rate 0.49% among 300,000. AID 1906;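 active = inhibition above the mean of all tested compounds plus 3 SD, set per screening campaign, cut at about 17% in these data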;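 also: 0% = plate median of test compound wells and 100% = 1 µM Z-Phe-Ala-diazomethylketone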
ZTA counter – ZTA (EBV) inhibition in EBNA-1 counter-screen. P03206. ZTA-DNA binding, fluorescence polarization. inhibition, % at 11 µM. hit rate 0.15% among 320,000. AID 2234; in the data active = inhibition above about 33%
Target sequence (P03206 whole entry, looked up): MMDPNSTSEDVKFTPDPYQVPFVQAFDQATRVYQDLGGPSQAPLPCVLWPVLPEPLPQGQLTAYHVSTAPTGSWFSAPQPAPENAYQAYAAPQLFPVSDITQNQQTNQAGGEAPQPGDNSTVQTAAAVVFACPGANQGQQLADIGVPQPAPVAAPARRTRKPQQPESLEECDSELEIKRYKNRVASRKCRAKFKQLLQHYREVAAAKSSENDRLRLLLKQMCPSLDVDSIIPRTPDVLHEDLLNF
NS3 hel confirm – HCV NS3 helicase inhibition, confirmation assay. shares compounds with NS3 helicase inh. NS3 helicase DNA unwinding, Cy5 molecular beacon fluorescence. inhibition, % at 10.9 µM. hit rate 31% among 1,600;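 active = inhibition above the mean of all tested compounds plus 3 SD, cutoff set per campaign, cut at about 36% in these data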
FID counter trip – counter-screen for HCV NS3 helicase inhibitors: DNA intercalator displacement; shares compounds with NS3 helicase inh; DNA fluorescent intercalator displacement, fluorescence; inhibition, % at 7.9 µM; hit rate 4% among 1,600; AID 1945; in the data active = inhibition above about 37%;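 also: 0% = vehicle and 100% = reference compound; higher means more displacement of ethidium bromide from the DNA hairpin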
Starred values were filed as active, the others as inactive.

`O=C(O)CSc1cc(NS(=O)(=O)c2ccc(Cl)cc2)c2ccccc2c1O` gave NS3 helicase inh 42.9*, EBNA-1 inh 3.2, CTSL1 counter -0.3, ZTA counter 10.5, NS3 hel confirm 50.4* and FID counter trip 44.6*.
`Cc1cccc(NC(=O)CC2Nc3cccc4cccc(c34)NC2=O)c1` (centres undefined) gave NS3 helicase inh 45.2*, EBNA-1 inh -10.4, CTSL1 counter 1.9, ZTA counter 11.5, NS3 hel confirm -25.9 and FID counter trip 13.9.
COc1ccc(-n2cnnc2SCC(=O)Nc2cccc(S(=O)(=O)N3CCCCC3)c2)cc1 was read as NS3 helicase inh -10.1, EBNA-1 inh -5.8, CTSL1 counter -2.2 and ZTA counter -9.2.
For CN1CCN(c2cc(N3CCN(C(=O)c4ccco4)CC3)c3c4c(onc24)-c2ccccc2C3=O)CC1 the results were NS3 helicase inh -19.1, EBNA-1 inh 1.4, CTSL1 counter -0.8 and ZTA counter 15.9.
`CCOC(=O)c1c(C)c(-c2ccccc2)n(CC(=O)NCCCN(CC)CC)c1C` gave NS3 helicase inh -25.3, EBNA-1 inh -6.4, CTSL1 counter -2.9 and ZTA counter -5.1.
Screening O=C(O)c1cccc(NC(=S)NC(=O)c2ccc3ccccc3c2)c1 returned NS3 helicase inh 40.7*, EBNA-1 inh 14.9, CTSL1 counter -0.2, ZTA counter 0.6, NS3 hel confirm 58.3* and FID counter trip -7.1.
`COC(=O)/C=C1/SC(=Nc2ccc(C)cc2C)NC1=O` gave NS3 helicase inh -10.1, EBNA-1 inh -6.2, CTSL1 counter 2.6 and ZTA counter -0.6.
`CCOc1ccc(NC(=O)[C@@H](NC(=O)c2ccco2)C(C)C)cc1` gave NS3 helicase inh -1.9, EBNA-1 inh 3.3, CTSL1 counter -1.6 and ZTA counter 2.1.
For Cc1ccc(S(=O)(=O)NN2C(=O)/C(=C/c3ccc(C(=O)O)cc3)SC2=S)cc1 the results were NS3 helicase inh 37.2*, EBNA-1 inh -17.4, CTSL1 counter -2.6, ZTA counter 13.9, NS3 hel confirm -19.0 and FID counter trip -6.8.
CC(=O)Nc1ccc(S(=O)(=O)Nc2ccc3[nH]c(=O)[nH]c3c2)cc1 was read as NS3 helicase inh 2.9, EBNA-1 inh -8.4, CTSL1 counter -1.3 and ZTA counter 4.0.
CCc1ccc(NC(=O)Cc2c(C(=O)O)n(C)c3ccccc23)cc1 was read as NS3 helicase inh 37.0*, EBNA-1 inh -3.3, CTSL1 counter 1.6, ZTA counter 17.6, NS3 hel confirm 51.6* and FID counter trip -25.3.
`Cc1ccc(S(=O)(=O)NN2C(=O)/C(=C/c3cccn3C)SC2=S)cc1` gave NS3 helicase inh 49.6*, EBNA-1 inh 12.2, CTSL1 counter 6.5, ZTA counter 17.4, NS3 hel confirm 59.9* and FID counter trip 8.2.
`CC(=O)C1C(c2ccc(C)cc2)c2c(n[nH]c2C)CC1(C)O` (centres undefined) gave NS3 helicase inh 1.4, EBNA-1 inh 16.0, CTSL1 counter -0.4 and ZTA counter 8.2.
For Cc1ccc(C)c(N2CC(O)(c3cccs3)[N+]3=C2CCCC3)c1 (centres undefined) the results were NS3 helicase inh -4.5, EBNA-1 inh 6.8, CTSL1 counter 1.0 and ZTA counter 8.1.
For NN1C(=O)/C(=C\c2ccco2)SC1=S the results were NS3 helicase inh 38.5*, EBNA-1 inh 4.8, CTSL1 counter 2.0, ZTA counter 10.3, NS3 hel confirm -12.1 and FID counter trip -1.2.
CCOC(=O)c1oc2cc(O)cc(O)c2c(=O)c1OCc1ccccc1 was read as EBNA-1 inh -6.4, CTSL1 counter 1.1 and ZTA counter 7.0.
`Cc1sc(NC(=O)C2CCCCC2C(=O)O)c(C(N)=O)c1-c1ccc(C(C)C)cc1` (centres undefined) gave NS3 helicase inh 39.1*, EBNA-1 inh 0.1, CTSL1 counter 3.3, ZTA counter 9.2, NS3 hel confirm 77.3* and FID counter trip -22.4.
`CCOc1cccc(NC(=O)C2CCCN(S(=O)(=O)c3ccc(-n4cnnn4)cc3)C2)c1` (centres undefined) gave NS3 helicase inh 2.4, EBNA-1 inh 2.1, CTSL1 counter 1.4 and ZTA counter -13.6.
